Screens (PubChem)
This is a sample that favours compounds with a hit; in the whole collection about 4.6% have one here.
OX1R antag-1: blocks the human orexin 1 receptor; AID 434989; 330,000 compounds, 0.43% hits; inhibition, % at 5 µM; CHO/OX1R cells, Fluo-8 calcium fluorescence, orexin A; O43613;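 active = inhibition above its plate's threshold, mean inhibition of all tested compounds on the plate plus 3 SD, cut at about 37% in these data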;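 note: 0% = orexin A challenge wells and 100% = SB-334867-A antagonist wells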
Target sequence (O43613 whole entry, looked up): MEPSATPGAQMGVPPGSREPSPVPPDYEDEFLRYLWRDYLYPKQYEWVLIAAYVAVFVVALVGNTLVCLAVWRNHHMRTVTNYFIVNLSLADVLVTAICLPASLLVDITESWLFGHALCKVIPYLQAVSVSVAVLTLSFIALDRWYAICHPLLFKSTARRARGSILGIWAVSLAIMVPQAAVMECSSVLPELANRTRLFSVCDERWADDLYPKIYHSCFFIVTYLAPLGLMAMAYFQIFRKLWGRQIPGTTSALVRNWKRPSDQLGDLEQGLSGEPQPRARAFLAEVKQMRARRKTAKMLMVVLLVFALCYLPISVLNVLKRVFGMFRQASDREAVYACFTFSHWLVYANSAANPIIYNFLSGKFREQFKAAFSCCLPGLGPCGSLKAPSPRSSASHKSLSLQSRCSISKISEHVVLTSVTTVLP
GPR7 antag: antagonists of human GPR7 (neuropeptides B/W receptor 1); AID 1861; GPR7-expressing cells, fluorescence antagonist assay; P48145; 290,000 compounds, 1.1% hits; inhibition, % at 4.4 µM; in the data active = inhibition above about 16%, passing the limit was not always enough;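 note: cells stimulated with the agonist NPW; 0% = agonist with vehicle and 100% = vehicle without agonist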
Target sequence (P48145 whole entry, looked up): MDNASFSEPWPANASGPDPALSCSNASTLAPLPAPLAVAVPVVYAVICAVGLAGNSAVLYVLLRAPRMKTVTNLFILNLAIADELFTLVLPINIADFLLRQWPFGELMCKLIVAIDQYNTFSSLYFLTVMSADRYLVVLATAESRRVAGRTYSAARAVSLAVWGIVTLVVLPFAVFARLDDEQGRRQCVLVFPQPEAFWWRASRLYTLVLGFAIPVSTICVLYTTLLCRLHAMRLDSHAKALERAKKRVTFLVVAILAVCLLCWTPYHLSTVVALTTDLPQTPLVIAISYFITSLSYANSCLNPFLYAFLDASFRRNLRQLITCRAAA
OX1R antag-2: antagonists of human orexin 1 receptor (OX1R) | O43613 | OX1R-expressing cells, FRET antagonist read-out | inhibition, % at 6.6 µM | 330,000 compounds, 1.8% hits | AID 485270; in the data active = inhibition mostly above about 38%, no sharp cut-off; inactive = mostly below about 40%;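 note: 0% = agonist challenge alone and 100% = reference antagonist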
TAAR1 ag: agonists of human TAAR1 | AID 624467 | CHO RD-HGA16 TAAR1, Fluo-8 calcium fluorescence; vehicle wells 0%, saturating PEA agonist 100% | activation, % at 3 µM | 360,000 compounds, 0.99% hits;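 active = activation above the mean activation of all test compounds in the run plus 3 SD, cut at about 38% in these data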
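Test system: RD-HGA16 (CHO) cells co-expressing Gα16 and hTAAR1 / Benchmarks: DMSO vehicle as 0%, PEA at EC100 as 100% / Repeats: no replicates (n 1) / Measure: % activation from peak over basal fluorescence ratio, DMSO-to-PEA scaled / Timing: 17-24 h plating, Fluo-8 75 min 37 °C, 30 min RT / Technique: kinetic Fluo-8 calcium fluorescence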
TAAR1 antag: human TAAR1 antagonism. CHO RD-HGA16 TAAR1, Fluo-8 calcium fluorescence, antagonist. Q96RJ0. inhibition, % at 3 µM. 360,000 compounds, 1.5% hits;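 active = inhibition above a per-plate cutoff, the mean inhibition of test compounds on that plate plus 3 SD, cut at about 49% in these data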;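 note: 0% = DMSO plus EC80 beta-PEA response and 100% = DMSO alone without agonist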
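System: CHO RD-HGA16 cells bearing hTAAR1. Reagent: EC80 β-phenethylamine stimulus. Schedule: seeding 17-24 h prior, 75-min 37 °C, 30-min RT dye loading. Signal: Fluo-8 intracellular calcium dye fluorescence, real-time kinetic reads. Read-out: % inhibition from peak post-agonist over basal fluorescence ratio. Benchmarks: vehicle wells and EC80 agonist wells. Replicates: n of 1.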
CHO parental Ca: counter-screen for OX1R antagonists: effect in parental CHO cells. parental CHO-K1, ATP-induced calcium, Fluo-8 fluorescence. inhibition, % at 5.6 µM. 330,000 compounds, 0.63% hits. AID 463079;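 active = inhibition above that plate's mean sample inhibition plus 3 SD, cut at about 26% in these data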;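 note: 0% = ATP-challenged DMSO wells and 100% = DMSO wells without ATP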
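Test system: parental CHO cells; detection: calcium-sensitive Fluo-8 fluorescence; evaluation: percent inhibition of calcium signal; also added: ATP as calcium-mobilizing challenge; repeats: one well per compound; control set: ATP-challenged DMSO wells low, unchallenged DMSO wells high; compound: single nominal dose of 5.6 µM per compound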
TAAR1 ag confirm: confirmation of human TAAR1 agonists | shares compounds with TAAR1 ag | CHO RD-HGA16 TAAR1, Fluo-8 calcium fluorescence; scaled: DMSO 0%, maximal phenethylamine 100% | activation, % at 3 µM | 2,400 compounds, 82% hits | AID 651783;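 active = activation above a cutoff set at the run's mean compound activation plus 3 SD, cut at about 39% in these data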
Ga16 nonsel ag: counter-screen for TAAR1 agonists: nonselective agonists in parental cells; shares compounds with TAAR1 ag; AID 651787; activation, % at 3 µM; 2,400 compounds, 50% hits; CHO-Ga16 parental, Fluo-8 calcium fluorescence; normalized to maximal ATP response, DMSO zero;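 active = activation above the run cutoff, the mean activation over all tested wells plus 3 SD, cut at about 12% in these data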;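 note: 0% = DMSO wells and 100% = maximal ATP response on the peak over basal ratio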
TAAR1 desens: TAAR1 response desensitization, agonist counter-screen | shares compounds with TAAR1 ag | CHO RD-HGA16 hTAAR1, Fluo-8 calcium, beta-PEA response inhibition | inhibition, % at 3 µM | 2,400 compounds, 46% hits;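 active = inhibition above the run cutoff, the mean inhibition of all test compounds plus 3 SD, cut at about 49% in these data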;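 note: beta-PEA stimulus applied at its EC80; loss of beta-PEA calcium signal after compound pretreatment read as receptor desensitization; 0% = DMSO with beta-PEA at EC80 and 100% = DMSO alone without agonist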
Ga16 antag count: counter-screen for TAAR1 agonists: nonselective Ga16 antagonists | shares compounds with TAAR1 ag | CHO-Ga16 ATP-induced calcium, Fluo-8 fluorescence | inhibition, % at 3 µM | 2,400 compounds, 39% hits | AID 651952;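 active = inhibition above the plate's mean compound inhibition plus 3 SD, computed per plate, cut at about 22% in these data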;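 note: 0% = EC80 ATP with DMSO and 100% = DMSO wells without ATP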
An asterisk follows results filed as active; / = not tested or not shown.

SMILES	OX1R antag-1	GPR7 antag	OX1R antag-2	TAAR1 ag	TAAR1 antag	CHO parental Ca	TAAR1 ag confirm	Ga16 nonsel ag	TAAR1 desens	Ga16 antag count
CC1Cn2c(nc(=O)c3c2NCN(CCc2ccccc2)C3)S1 (centres undefined)	6.3	14.8	9.1	52.8*	3.9	6.4	45.7*	5.8	7.1	3.4
COc1ccc([C@H]2CC(=O)C=C(c3ccccc3C(F)(F)F)C2)cc1	1.0	/	5.8	12.1	32.2	-19.6	/	/	/	/
O=C(O)c1ccc(-n2cc(C(=O)c3ccccc3O)cn2)cc1	-8.3	2.8	0.2	65.5*	13.9	-6.3	18.6	9.3	13.3	14.4
Cc1ccc(OP(=O)(Nc2c(C)n(C)n(-c3ccccc3)c2=O)Oc2ccc(C)cc2)cc1	-32.3	2.7	11.1	50.3*	5.4	-17.1	27.3	7.6	7.9	5.5
Cn1c2ccccc2c(=O)c2c(=O)n(C3CCCCC3)c(-c3ccco3)nc21	-15.5	5.3	14.0	103.2*	-3.4	3.7	87.2*	62.2*	33.0	24.7*
Cc1cc(C)n2c(SCC(=O)N3CCN(S(=O)(=O)c4ccc(Cl)cc4)CC3)nnc2n1	-12.6	-18.4	20.3	8.2	-6.9	-17.2	/	/	/	/
COc1cccc(OCc2cc(C(=O)NCc3ccccn3)no2)c1	-12.6	-17.8	5.0	1.3	-3.3	-18.4	/	/	/	/
CC(C)COc1nc2ccccc2nc1N1CCN(C)CC1	/	-11.7	/	2.7	-11.5	/	/	/	/	/
CC(C)C[C@H]1CN=C(Nc2ccccc2)N1CC1CCCCCC1	-18.6	/	15.5	48.9*	10.9	-6.4	28.8	16.0*	19.3	22.1*
CC1(C)CC(=O)c2c(O)cc(OCC(=O)N3CCN(c4ccccc4)CC3)cc2O1	-19.4	1.7	15.4	1.7	20.4	-12.9	/	/	/	/
CCCCC(=O)NC(=S)NNC(=O)CCc1ccccc1	6.0	-6.1	14.0	64.3*	19.2	-1.0	82.3*	61.8*	40.1	34.5*
Cc1ccsc1/C=N/NC(=O)Cn1nc(C)c([N+](=O)[O-])c1C	-27.6	-7.0	5.5	44.6*	-6.4	-14.8	72.4*	0.1	54.9*	6.4
CN(CC(=O)Nc1ccc(F)c(Cl)c1)S(=O)(=O)c1cccc2nsnc12	0.3	-1.4	32.6	10.8	24.6	2.8	/	/	/	/
CNc1nc(NCCCN2CCCC2=O)c2sccc2n1	/	/	/	26.1	17.1	/	/	/	/	/
Cn1cc(CN2CCCC(C(=O)Nc3cccc(-n4cccn4)c3)C2)cn1 (centres undefined)	-20.5	0.2	1.7	0.5	-18.6	-23.6	/	/	/	/
Cc1cc(C)nc(SCC(=O)OCC(=O)N(C)c2c(N)n(Cc3ccccc3)c(=O)[nH]c2=O)n1	7.8	-7.9	16.5	1.1	-21.1	3.4	/	/	/	/
Cc1ccc(C(=O)NNC(=S)NC(=O)c2ccccc2)cc1	57.2*	/	19.7	166.5*	106.5*	33.6*	136.3*	92.2*	92.7*	79.0*
Cc1ccccc1C(=O)N[C@H](C(=O)N1CCC[C@H]1C(=O)NCCc1ccccc1Cl)c1ccccc1	/	/	/	53.3*	41.1	/	75.0*	3.3	79.2*	11.2
Cc1nn(C)c(C)c1CCC(=O)N1CCCC(N2CCN(c3ccc(F)cc3)CC2)C1 (centres undefined)	-12.2	1.1	28.3	0.1	-4.6	-20.2	/	/	/	/
CC(=O)Nc1ccc(S(=O)(=O)N2CCN(Cc3cccnc3)CC2)cc1	-1.6	-2.5	30.8	-0.2	-2.2	-3.0	/	/	/	/
CCn1cc(C(=O)N2CCN(c3ccc(F)cc3)CC2)c2cc(OC)c(OC)cc2c1=O	-17.4	-11.3	13.8	-1.5	2.7	-15.4	/	/	/	/
CCc1nc2ccccc2n(CC)c1=O	-14.1	-11.5	21.4	-0.7	-10.7	2.3	/	/	/	/
COc1ccc(CC(=O)O/N=C(\N)Cc2cccc3ccccc23)cc1OC	4.3	-1.4	21.5	42.1*	25.3	-22.1	64.8*	2.4	45.0	19.5
Clc1ccc(-c2nc3ccncc3[nH]2)cc1	-19.4	5.5	0.3	48.6*	19.2	-0.9	71.7*	-0.8	39.9	7.6
CCN(Cc1ccncc1)Cc1c(O)ccc2ccccc12	/	-6.3	/	53.2*	-7.3	/	54.6*	1.6	20.7	6.5
SMILES	OX1R antag-1	GPR7 antag	OX1R antag-2	TAAR1 ag	TAAR1 antag	CHO parental Ca	TAAR1 ag confirm	Ga16 nonsel ag	TAAR1 desens	Ga16 antag count
COCCn1c(SCC(=O)N2CCCCC2)nc2c(c1=O)SCC2	-18.7	-12.5	8.6	-1.2	-11.5	-9.7	/	/	/	/
O=C1c2ccccc2C(=O)c2c1ccc1c(=O)n(-c3ccccc3)[nH]c21	-17.5	-5.8	22.8	-2.1	2.0	-6.0	/	/	/	/
CC(=O)NC(NC(=S)Nc1ccc(S(N)(=O)=O)cc1)C(Cl)(Cl)Cl (centres undefined)	-16.3	-12.6	21.6	-1.5	-18.1	10.7	/	/	/	/
CN(CCc1ccccc1)Cc1nc(-c2cnccn2)no1	-20.8	-9.3	7.1	52.5*	-10.6	-8.4	33.8	1.0	13.3	10.5
CC(=C1C(=O)c2ccccc2C1=O)N1CCc2ccccc2C1	2.0	-11.7	20.0	/	/	-23.6	/	1.1	/	0.5
CN(C)S(=O)(=O)c1cccc(-n2sc3ccccc3c2=O)c1	-1.2	-4.7	3.7	64.0*	38.5	1.1	49.7*	34.1*	17.3	22.1*
O=C(CNC(=O)c1ccco1)NCC(=O)OCc1c(F)cccc1Cl	-6.3	-14.7	2.4	-0.4	5.7	-9.4	/	/	/	/
O=S(=O)(Nc1ccc(C(O)(C(F)(F)F)C(F)(F)F)cc1)c1cccc2cccnc12	/	/	/	4.2	4.7	/	/	/	/	/
Cc1ccc(C(=O)/C=C/c2ccc3ncccc3c2)cc1	-25.5	-11.4	13.5	9.0	-0.5	-28.1	/	/	/	/
CN(C1CCCCC1)S(=O)(=O)c1ccc(C(=O)Nc2sc3c(c2C(N)=O)CC(C)(C)NC3(C)C)cc1	8.5	10.3	21.9	84.6*	38.9	3.9	58.3*	38.7*	28.1	34.8*
CC1(C(=O)Nc2ccc3c(c2)OCCO3)CN(S(C)(=O)=O)CC(=O)N1Cc1cccc(C(F)(F)F)c1 (centres undefined)	/	/	/	3.1	-10.3	/	/	/	/	/
